ChEMBL document CHEMBL1128681, “Studies on the monoamine oxidase (MAO)-catalyzed oxidation of phenyl-substituted 1-methyl-4-phenoxy-1,2,3,6-tetrahydropyridine derivatives: factors contributing to MAO-A and MAO-B selectivity” (J Med Chem, 1995)

How the values were obtained:
[1] = substrate: Cc1ccc(OC2=CCN(C)CC2)cc1; assay: (§1) Michaelis-Menten constant for Monoamine oxidase B catalyzed oxidation (KM).; set-up: species or system Bos taurus
Summary of the method: (§2)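 MAO-B at 0.08 μM final; activity was calibrated with MPTP at 30 °C and the preparation was stored at –15 °C. Substrate range 100–2000 μM in 100 mM sodium phosphate pH 7.4, with spectrophotometric initial oxidation rates. KM and kcat derived from double-reciprocal plots, and kcat/KM calculated from them.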

[2] = substrate: Cc1cccc(OC2=CCN(C)CC2)c1; assay: as §1; set-up: species or system Bos taurus; summary of the method: as §2
[3] = substrate: COc1ccc(OC2=CCN(C)CC2)cc1; assay: as §1; set-up: species or system Bos taurus; summary of the method: as §2
[4] = substrate: CN1CC=C(Oc2ccccc2-c2ccccc2)CC1; assay: as §1; set-up: species or system Bos taurus; summary of the method: as §2
[5] = substrate: COc1ccccc1OC1=CCN(C)CC1; assay: as §1; set-up: species or system Bos taurus; summary of the method: as §2
[6] = substrate: CN1CC=C(Oc2ccc([N+](=O)[O-])cc2)CC1; assay: as §1; set-up: species or system Bos taurus; summary of the method: as §2
[7] = substrate: COc1cccc(OC2=CCN(C)CC2)c1; assay: as §1; set-up: species or system Bos taurus; summary of the method: as §2
[8] = substrate: CN1CC=C(Cc2ccccc2)CC1; assay: as §1; set-up: species or system Bos taurus; summary of the method: as §2
[9] = substrate: CN1CC=C(Oc2cccc(Cl)c2)CC1; assay: as §1; set-up: species or system Bos taurus; summary of the method: as §2
[10] = substrate: CN1CC=C(Oc2ccc(Cl)cc2)CC1; assay: as §1; set-up: species or system Bos taurus; summary of the method: as §2
[11] = substrate: CN1CC=C(Oc2cccc([N+](=O)[O-])c2)CC1; assay: as §1; set-up: species or system Bos taurus; summary of the method: as §2
[12] = substrate: CN1CC=C(Oc2ccccc2[N+](=O)[O-])CC1; assay: as §1; set-up: species or system Bos taurus; summary of the method: as §2
[13] = substrate: CN1CC=C(Oc2ccccc2Cl)CC1; assay: as §1; set-up: species or system Bos taurus; summary of the method: as §2
[14] = substrate: Cc1ccccc1OC1=CCN(C)CC1; assay: as §1; set-up: species or system Bos taurus; summary of the method: as §2
[15] = substrate: CN1CC=C(Oc2cccc(-c3ccccc3)c2)CC1; assay: as §1; set-up: species or system Bos taurus; summary of the method: as §2
[16] = substrate: Cc1ccc(OC2=CCN(C)CC2)cc1; assay: (§3) Michaelis-Menten constant for Monoamine oxidase A-catalyzed oxidation (KM).
Summary of the method: (§4)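 MAO-A at 0.16 μM final, raised to 0.32 μM for one slowly oxidized substrate. The MAO-A preparation was diluted with 3 volumes of phosphate buffer just before use, and its activity was re-checked bimonthly with kynuramine at 30 °C. Substrates at 100–2000 μM in 100 mM sodium phosphate pH 7.4; initial rates by spectrophotometry. kcat and KM from double-reciprocal plots; kcat/KM as their ratio.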

[17] = substrate: Cc1cccc(OC2=CCN(C)CC2)c1; assay: as §3; summary of the method: as §4
[18] = substrate: COc1ccc(OC2=CCN(C)CC2)cc1; assay: as §3; summary of the method: as §4
[19] = substrate: CN1CC=C(Oc2ccccc2-c2ccccc2)CC1; assay: as §3; summary of the method: as §4
[20] = substrate: COc1ccccc1OC1=CCN(C)CC1; assay: as §3; summary of the method: as §4
[21] = substrate: CN1CC=C(Oc2ccc([N+](=O)[O-])cc2)CC1; assay: as §3; summary of the method: as §4
[22] = substrate: COc1cccc(OC2=CCN(C)CC2)c1; assay: as §3; summary of the method: as §4
[23] = substrate: CN1CC=C(Cc2ccccc2)CC1; assay: as §3; summary of the method: as §4
[24] = substrate: CN1CC=C(Oc2cccc(Cl)c2)CC1; assay: as §3; summary of the method: as §4
[25] = substrate: CN1CC=C(Oc2ccc(Cl)cc2)CC1; assay: as §3; summary of the method: as §4
[26] = substrate: CN1CC=C(Oc2cccc([N+](=O)[O-])c2)CC1; assay: as §3; summary of the method: as §4
[27] = substrate: CN1CC=C(Oc2ccccc2[N+](=O)[O-])CC1; assay: as §3; summary of the method: as §4
[28] = substrate: CN1CC=C(Oc2ccccc2Cl)CC1; assay: as §3; summary of the method: as §4
[29] = substrate: Cc1ccccc1OC1=CCN(C)CC1; assay: as §3; summary of the method: as §4
[30] = substrate: CN1CC=C(Oc2cccc(-c3ccccc3)c2)CC1; assay: as §3; summary of the method: as §4

B1: Amine oxidase [flavin-containing] B (Bos taurus) (protein)
chain: MSSKCDVVVVGGGISGMAAAKLLHDSGLNVIVLEARDRVGGRTYTLRNQKVKYVDLGGSYVGPTQNHILRLSKELGLETYKVNEVERLIHHTKGKSYPFRGSFPSVWNPITYLDHNNLWRTMDDMGREIPSDAPWKAPLAEQWDLMTMKELLDKICWTESSKQLAILFVNLCVTAEIHEVSALWFLWYVKQCGGTTRIFSTSNGGQERKFVGGSGQVSERIMDLLGDRVKLERPVIHIDQTGENVLVETLNHELYEAKYVISAVPPVLGMKIHFNPPLPMMRNQLITRVPLGSVIKSIVYYKEPFWRNMDYCGSMIIEGEEAPVAYALDDTKPDGSYPAIIGFILAHKARKLARLTKEERLKKLCDLYAKVLGSQEALHPVHYEEKNWCEEQYSGGCYTSYFPPGIMTQYGRVLRQPVGRIYFAGTETATHWSGYMEGAVEAGERAAREILHAMGKIPEDEIWLPEPESVDVPAKPITTTFLQRHLPSVPGLLKLIGLTTIFSATALGFLAHKRGLLVRI
Work on B1 yielded a Km [1] of 106 µM, a kcat [1] of 3.57 s⁻¹ and a kcat/Km [1] of 33600 M⁻¹ s⁻¹. The Km [2] was 116 µM, the kcat [2] was 3.37 s⁻¹ and the kcat/Km [2] was 29100 M⁻¹ s⁻¹. It also gave a Km [3] of 474 µM, a kcat [3] of 5.9 s⁻¹ and a kcat/Km [3] of 12400 M⁻¹ s⁻¹. The Km [4] was 691 µM, the kcat [4] was 1.52 s⁻¹ and the kcat/Km [4] was 2200 M⁻¹ s⁻¹. It also gave a Km [5] of 313 µM, a kcat [5] of 5.7 s⁻¹ and a kcat/Km [5] of 12400 M⁻¹ s⁻¹. The Km [6] was 443 µM, the kcat [6] was 1.4 s⁻¹ and the kcat/Km [6] was 3180 M⁻¹ s⁻¹. It also gave a Km [7] of 337 µM, a kcat [7] of 4.05 s⁻¹ and a kcat/Km [7] of 12000 M⁻¹ s⁻¹. It also gave a Km [8] of 180 µM, a kcat [8] of 10.7 s⁻¹ and a kcat/Km [8] of 59700 M⁻¹ s⁻¹. The Km [9] was 308 µM, the kcat [9] was 3.73 s⁻¹ and the kcat/Km [9] was 12200 M⁻¹ s⁻¹. For the same protein, the Km [10] was 254 µM, the kcat [10] was 5.93 s⁻¹ and the kcat/Km [10] was 23400 M⁻¹ s⁻¹. For the same protein, the Km [11] was 105 µM, the kcat [11] was 2.47 s⁻¹ and the kcat/Km [11] was 23500 M⁻¹ s⁻¹. The Km [12] was 86 µM, the kcat [12] was 1.13 s⁻¹ and the kcat/Km [12] was 13100 M⁻¹ s⁻¹. It also gave a Km [13] of 220 µM, a kcat [13] of 3.02 s⁻¹ and a kcat/Km [13] of 13700 M⁻¹ s⁻¹. For the same protein, the Km [14] was 98 µM, the kcat [14] was 2.92 s⁻¹ and the kcat/Km [14] was 29700 M⁻¹ s⁻¹. The Km [15] was 346 µM, the kcat [15] was 3.67 s⁻¹ and the kcat/Km [15] was 10600 M⁻¹ s⁻¹.

B2: Amine oxidase [flavin-containing] A (Homo sapiens) (protein)
chain: MENQEKASIAGHMFDVVVIGGGISGLSAAKLLTEYGVSVLVLEARDRVGGRTYTIRNEHVDYVDVGGAYVGPTQNRILRLSKELGIETYKVNVSERLVQYVKGKTYPFRGAFPPVWNPIAYLDYNNLWRTIDNMGKEIPTDAPWEAQHADKWDKMTMKELIDKICWTKTARRFAYLFVNINVTSEPHEVSALWFLWYVKQCGGTTRIFSVTNGGQERKFVGGSGQVSERIMDLLGDQVKLNHPVTHVDQSSDNIIIETLNHEHYECKYVINAIPPTLTAKIHFRPELPAERNQLIQRLPMGAVIKCMMYYKEAFWKKKDYCGCMIIEDEDAPISITLDDTKPDGSLPAIMGFILARKADRLAKLHKEIRKKKICELYAKVLGSQEALHPVHYEEKNWCEEQYSGGCYTAYFPPGIMTQYGRVIRQPVGRIFFAGTETATKWSGYMEGAVEAGERAAREVLNGLGKVTEKDIWVQEPESKDVPAVEITHTFWERNLPSVSGLLKIIGFSTSVTALGFVLYKYKLLPRS
B2 showed a Km [16] of 129 µM, a kcat [16] of 1.3 s⁻¹ and a kcat/Km [16] of 10000 M⁻¹ s⁻¹. It also gave a Km [17] of 212 µM, a kcat [17] of 7.18 s⁻¹ and a kcat/Km [17] of 33900 M⁻¹ s⁻¹. The Km [18] was 47 µM, the kcat [18] was 1.22 s⁻¹ and the kcat/Km [18] was 25800 M⁻¹ s⁻¹. It also gave a Km [19] of 426 µM, a kcat [19] of 4.08 s⁻¹ and a kcat/Km [19] of 9580 M⁻¹ s⁻¹. The Km [20] was 75 µM, the kcat [20] was 0.95 s⁻¹ and the kcat/Km [20] was 12700 M⁻¹ s⁻¹. The Km [21] was 169 µM, the kcat [21] was 1.37 s⁻¹ and the kcat/Km [21] was 8050 M⁻¹ s⁻¹. For the same protein, the Km [22] was 176 µM, the kcat [22] was 8.2 s⁻¹ and the kcat/Km [22] was 46600 M⁻¹ s⁻¹. It also gave a Km [23] of 103 µM, a kcat [23] of 0.467 s⁻¹ and a kcat/Km [23] of 4600 M⁻¹ s⁻¹. The Km [24] was 82 µM, the kcat [24] was 5.97 s⁻¹ and the kcat/Km [24] was 72800 M⁻¹ s⁻¹. It also gave a Km [25] of 63 µM, a kcat [25] of 3.15 s⁻¹ and a kcat/Km [25] of 50100 M⁻¹ s⁻¹. The Km [26] was 174 µM, the kcat [26] was 4.95 s⁻¹ and the kcat/Km [26] was 28500 M⁻¹ s⁻¹. The Km [27] was 306 µM, the kcat [27] was 6.83 s⁻¹ and the kcat/Km [27] was 22300 M⁻¹ s⁻¹. The Km [28] was 83 µM, the kcat [28] was 3.4 s⁻¹ and the kcat/Km [28] was 41000 M⁻¹ s⁻¹. For the same protein, the Km [29] was 108 µM, the kcat [29] was 4.5 s⁻¹ and the kcat/Km [29] was 41700 M⁻¹ s⁻¹. For the same protein, the Km [30] was 232 µM, the kcat [30] was 21.5 s⁻¹ and the kcat/Km [30] was 92800 M⁻¹ s⁻¹.
